# In ChEMBL document CHEMBL1240329, “Identification and mechanistic characterization of low-molecular-weight inhibitors for HuR” (Nat Chem Biol, 2007):
# The source made the active and inactive calls. No cut-off for these calls is given here.
# What was measured:
# Monocyte [1] = assay: Inhibition of COX-2 expression in LPS/INF-gamma-stimulated human primary monocytes up to 30 uM by ELISA; format: functional
# Monocyte [2] = assay: Inhibition of COX-2 gene expression in LPS/INF-gamma-stimulated human primary monocytes up to 30 uM by RT-PCR analysis; format: functional
# Monocyte [3] = assay: Inhibition of IL-6 expression in LPS/INF-gamma-stimulated human primary monocytes up to 30 uM by ELISA; format: functional
# Monocyte [4] = assay: Inhibition of IL1-beta expression in LPS/INF-gamma-stimulated human primary monocytes up to 30 uM by ELISA; format: functional
# Monocyte [5] = assay: Inhibition of IL1-beta expression in LPS/INF-gamma-stimulated human primary monocytes by ELISA; format: functional
# Monocyte [6] = assay: Inhibition of IL-6 gene expression in LPS/INF-gamma-stimulated human primary monocytes up to 30 uM by RT-PCR analysis; format: functional
# ELAV-like protein 1 [7] = target: T1, ELAV-like protein 1 (Homo sapiens, UniProt Q15717); assay: Inhibition of recombinant HuR RRM1/RRM2 domain assessed as protein dimerization with TMR-labeled A/U-rich element of TNFalpha by confocal fluctuation spectroscopy
# T1 sequence (Q15717 whole entry, the tested form may be a part): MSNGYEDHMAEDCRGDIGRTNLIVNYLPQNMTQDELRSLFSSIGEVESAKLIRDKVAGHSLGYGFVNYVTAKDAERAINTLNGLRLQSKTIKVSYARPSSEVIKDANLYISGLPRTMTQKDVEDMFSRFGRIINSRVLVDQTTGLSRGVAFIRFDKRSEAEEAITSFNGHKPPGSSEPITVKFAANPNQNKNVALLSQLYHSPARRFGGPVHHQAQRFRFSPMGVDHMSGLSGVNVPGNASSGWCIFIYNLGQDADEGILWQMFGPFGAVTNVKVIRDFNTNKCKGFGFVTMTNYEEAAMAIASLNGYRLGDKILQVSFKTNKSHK
# Monocyte [8] = assay: Inhibition of IL-6 gene expression in LPS/INF-gamma-stimulated human primary monocytes by RT-PCR analysis
# [9] = Cytotoxicity against human PBMC assessed as cell viability at 25 uM after 48 hrs relative control; format: cell-based; details: read-out: Activity
# Summary of the method: (§1)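 Freshly isolated human PBMCs activated with soluble anti-CD3 plus anti-CD28 and exposed to compound for 48 h. Viability expressed as percent of DMSO control.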
# ELAV-like protein 1 [10] = target: T1, ELAV-like protein 1; assay: Inhibition of recombinant full length HuR assessed as inhibition of protein-IL-2 A/U-rich element interaction-associated release of particle number at 2 uM by 2D-FIDA
# ELAV-like protein 1 [11] = target: T1, ELAV-like protein 1; assay: Inhibition of recombinant HuR RRM1/RRM2 domain assessed as protein interaction with TMR-labeled A/U-rich element of IL-2 by confocal fluctuation spectroscopy
# Summary of the method: (§2)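 Binding followed as fluorescence anisotropy by 2D-FIDA, converted to fraction bound. Inhibition curves simulated from the fitted HuR–RNA Kd, with actual RNA, HuR and compound levels as boundary conditions. Ten measurements averaged; at least three independent experiments.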
# ELAV-like protein 1 [12] = target: T1, ELAV-like protein 1; assay: Inhibition of recombinant HuR RRM1/RRM2 domain assessed as protein interaction with TMR-labeled A/U-rich element of TNFalpha by confocal fluctuation spectroscopy; summary of the method: as §2
# Monocyte [13] = assay: Inhibition of COX-2 gene expression in LPS/INF-gamma-stimulated human primary monocytes by RT-PCR analysis
# ELAV-like protein 1 [14] = target: T1, ELAV-like protein 1; assay: Binding affinity recombinant HuR RRM1/RRM2 domain by confocal fluctuation spectroscopy; summary of the method: as §2
# Monocyte [15] = assay: Inhibition of IL1-beta gene expression in LPS/INF-gamma-stimulated human primary monocytes by RT-PCR analysis
# PBMC [16] = assay: Inhibition of HuR in anti-CD3 and anti-CD28-stimulated human PBMC assessed as reduction of cytoplasmic protein level at 25 uM after 48 hrs by confocal microscopy; format: functional, cell-based
# Monocyte [17] = assay: Inhibition of IL-6 expression in LPS/INF-gamma-stimulated human primary monocytes by ELISA; format: functional
# Monocyte [18] = assay: Inhibition of COX-2 expression in LPS/INF-gamma-stimulated human primary monocytes by ELISA; format: functional
# ELAV-like protein 1 [19] = target: T1, ELAV-like protein 1; assay: Inhibition of recombinant HuR RRM1/RRM2 domain assessed as protein dimerization with TMR-labeled A/U-rich element of IL-2 by confocal fluctuation spectroscopy
# [20] = target: Myosin light chain kinase, smooth muscle (Homo sapiens, UniProt Q15746); assay: Inhibition of MYLK
# Myosin light chain kinase, smooth muscle, sequence (Q15746 whole entry): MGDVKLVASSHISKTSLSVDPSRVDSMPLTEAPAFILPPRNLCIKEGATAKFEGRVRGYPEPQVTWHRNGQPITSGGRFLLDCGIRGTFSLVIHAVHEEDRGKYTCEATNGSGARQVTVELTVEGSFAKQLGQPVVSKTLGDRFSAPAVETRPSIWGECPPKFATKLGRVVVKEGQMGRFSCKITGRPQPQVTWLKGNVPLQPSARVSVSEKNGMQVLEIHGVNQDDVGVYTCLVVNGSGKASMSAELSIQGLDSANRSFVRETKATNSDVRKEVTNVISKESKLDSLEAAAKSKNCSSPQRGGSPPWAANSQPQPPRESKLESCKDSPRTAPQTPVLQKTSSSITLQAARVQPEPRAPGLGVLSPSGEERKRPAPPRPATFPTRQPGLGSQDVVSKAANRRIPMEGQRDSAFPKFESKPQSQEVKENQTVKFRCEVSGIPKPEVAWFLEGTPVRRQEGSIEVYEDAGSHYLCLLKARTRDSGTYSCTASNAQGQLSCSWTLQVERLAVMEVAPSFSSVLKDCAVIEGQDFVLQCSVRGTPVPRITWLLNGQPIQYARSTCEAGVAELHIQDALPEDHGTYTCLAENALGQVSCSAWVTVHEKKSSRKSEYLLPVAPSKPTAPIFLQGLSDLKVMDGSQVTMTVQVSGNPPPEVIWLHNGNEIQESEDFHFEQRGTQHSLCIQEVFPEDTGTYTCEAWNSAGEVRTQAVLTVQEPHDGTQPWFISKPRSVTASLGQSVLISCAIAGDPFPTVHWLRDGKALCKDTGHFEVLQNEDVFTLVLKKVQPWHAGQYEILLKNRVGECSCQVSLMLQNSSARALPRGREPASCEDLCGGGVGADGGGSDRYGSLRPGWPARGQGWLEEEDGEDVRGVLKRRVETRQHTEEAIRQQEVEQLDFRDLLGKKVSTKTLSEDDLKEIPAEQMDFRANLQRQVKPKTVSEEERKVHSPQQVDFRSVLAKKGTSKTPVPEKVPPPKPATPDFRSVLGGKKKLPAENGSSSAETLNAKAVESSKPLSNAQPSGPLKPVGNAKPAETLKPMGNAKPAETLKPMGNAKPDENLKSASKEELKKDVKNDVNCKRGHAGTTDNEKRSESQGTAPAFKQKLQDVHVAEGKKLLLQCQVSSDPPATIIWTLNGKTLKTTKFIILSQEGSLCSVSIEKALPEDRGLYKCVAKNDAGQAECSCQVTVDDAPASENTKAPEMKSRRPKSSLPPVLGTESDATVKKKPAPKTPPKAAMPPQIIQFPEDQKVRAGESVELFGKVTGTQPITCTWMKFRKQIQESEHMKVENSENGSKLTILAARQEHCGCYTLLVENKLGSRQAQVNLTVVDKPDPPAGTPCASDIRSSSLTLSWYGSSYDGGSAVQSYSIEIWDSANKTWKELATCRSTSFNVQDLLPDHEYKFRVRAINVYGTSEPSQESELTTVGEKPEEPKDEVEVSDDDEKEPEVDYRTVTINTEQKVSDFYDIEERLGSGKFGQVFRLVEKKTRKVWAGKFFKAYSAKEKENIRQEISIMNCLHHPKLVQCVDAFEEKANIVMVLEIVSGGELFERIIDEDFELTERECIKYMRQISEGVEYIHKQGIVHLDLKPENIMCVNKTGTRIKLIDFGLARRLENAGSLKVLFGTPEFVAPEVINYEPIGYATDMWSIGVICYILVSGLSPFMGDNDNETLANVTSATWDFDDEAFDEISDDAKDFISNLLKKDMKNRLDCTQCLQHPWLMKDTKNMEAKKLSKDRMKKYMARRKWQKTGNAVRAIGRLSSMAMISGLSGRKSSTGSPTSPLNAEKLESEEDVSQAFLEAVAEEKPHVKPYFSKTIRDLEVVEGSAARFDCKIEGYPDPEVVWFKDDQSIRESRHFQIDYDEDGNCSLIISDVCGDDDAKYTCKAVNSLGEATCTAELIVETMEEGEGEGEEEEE
# PBMC [21] = assay: Inhibition of HuR in anti-CD3 and anti-CD28-stimulated human PBMC assessed as reduction of cytoplasmic protein level after 48 hrs by confocal microscopy; format: functional, cell-based
# Monocyte [22] = assay: Inhibition of IL1-beta gene expression in LPS/INF-gamma-stimulated human primary monocytes up to 30 uM by RT-PCR analysis; format: functional
# [23] = Cytotoxicity against human PBMC assessed as cell viability at 50 uM after 48 hrs relative control; format: cell-based; details: read-out: Activity; summary of the method: as §1
compound,measurement,setting,value
Cc1cc(O)cc2oc(Cc3cc(O)cc(=O)o3)cc(=O)c12,inhibition,Monocyte [1],inactive
same,inhibition,Monocyte [2],inactive
same,inhibition,Monocyte [3],inactive
same,inhibition,Monocyte [4],inactive
same,inhibition,Monocyte [5],inactive
same,inhibition,Monocyte [6],inactive
Cc1occ2c1C(=O)c1c(O)ccc(O)c1C2,Kd,ELAV-like protein 1 [7],0.1 nM
same,IC50,Monocyte [8],2400 nM
same,"viability at 48 h, 25 µM",[9],94%
same,inhibition,ELAV-like protein 1 [10],Active
same,Kd,ELAV-like protein 1 [11],230 nM
same,Kd,ELAV-like protein 1 [12],14 nM
same,IC50,Monocyte [13],2100 nM
same,Kd,ELAV-like protein 1 [14],420 nM
same,IC50,Monocyte [15],3700 nM
same,inhibition,PBMC [16],inactive
same,inhibition,Monocyte [5],Dose-dependent effect
same,inhibition,Monocyte [17],Dose-dependent effect
same,inhibition,Monocyte [18],Dose-dependent effect
same,Kd,ELAV-like protein 1 [19],0.1 nM
same,IC50,[20],10000 nM
Cc1cc(O)cc2cc3c(c(O)c12)C(=O)CCC3O (stereo unspecified),inhibition,PBMC [21],inactive
Cc1cc(O)c2c(O)cccc2c1-c1cc(=O)cc(O)o1 [DEHYDROMUTACTIN],inhibition,Monocyte [1],inactive
same,inhibition,Monocyte [2],inactive
same,inhibition,Monocyte [3],inactive
same,inhibition,Monocyte [4],inactive
same,inhibition,Monocyte [22],inactive
same,inhibition,Monocyte [5],inactive
same,inhibition,Monocyte [6],inactive
same,"viability at 48 h, 50 µM",[23],97%
same,inhibition,PBMC [21],Dose-dependent effect
